Most compounds without a hit are left out; they make up all but 1.1% or so of the library.
Furin inhibitor: human furin inhibitors, primary screen, biochemical, fluorescence intensity; P09958; purified furin, fluorogenic substrate cleavage; inhibition, % at 20 µM or 30 µM; hit rate 0.061% among 220,000; AID 463115, 2010; in the data active = inhibition above about 25%
thrombin 1536: human alpha-thrombin inhibitors, primary screen, counter-screen for coagulation protease inhibitor project, biochemical, 1536-well, fluorogenic AMC substrate; Boc-VPR-AMC fluorogenic substrate cleavage; AID 1046, 2008; Prothrombin (Homo sapiens), P00734; hit rate 0.26% among 220,000; inhibition, % at 5 µM;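 active = inhibition at or above 40%; inactive = inhibition below 40%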
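Material: human alpha-thrombin protein; Also added: Boc-VPR-AMC substrate, 15 µM final; Timing: enzyme reaction carried out at room temperature; Signal: fluorescence, ex 355 nm, em 460 nm; Measure: % inhibition of thrombin; Controls: enzyme without compound as high, wells lacking enzyme as low.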
FXIIa inh 1536: human FXIIa protease inhibitors, primary screen, biochemical, 1536-well; hit rate 0.3% among 220,000; inhibition, % at 5 µM; purified FXIIa, Boc-QGR-AMC fluorogenic substrate, 2 h; Coagulation factor XII (Homo sapiens), P00748; in the data active = inhibition above about 40%
FXIa inh 1536: human FXIa protease inhibitors, primary screen, biochemical, 1536-well. purified FXIa, Boc-Glu-Ala-Arg-AMC fluorogenic substrate. inhibition, % at 5 µM. Coagulation factor XI (Homo sapiens), P03951. hit rate 0.14% among 220,000;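 active = inhibition of at least 40%; inactive = inhibition below 40%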;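 also: fluorescence of freed AMC excited at 355 nm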
hK5 inh: human KLK5 protease inhibitors, primary screen, biochemical, 1536-well. Kallikrein-5 (Homo sapiens), Q9Y337. recombinant hK5, fluorogenic AMC substrate cleavage. inhibition, % at 5 µM. hit rate 0.59% among 210,000;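 active = inhibition of 40% or more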
Target sequence (Q9Y337 67-293 limits assumed): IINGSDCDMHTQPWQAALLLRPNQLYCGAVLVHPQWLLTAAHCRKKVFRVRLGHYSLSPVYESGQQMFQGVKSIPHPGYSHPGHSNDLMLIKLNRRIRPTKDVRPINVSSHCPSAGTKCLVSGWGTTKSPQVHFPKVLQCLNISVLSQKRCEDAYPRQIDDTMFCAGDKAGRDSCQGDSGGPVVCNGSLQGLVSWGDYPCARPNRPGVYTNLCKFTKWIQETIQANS
Each line names hits and unclear results; the compound was inactive in the other large screens.

CCn1nc(CC(=O)O)c2ccccc2c1=O	FXIa inh 1536 66
Cc1cc(Cl)c(S(=O)(=O)NCc2ccccc2)cc1OCC(N)=O	none
CCCCn1nc(CC(=O)O)c2ccccc2c1=O	none
O=[N+]([O-])c1cc2oc3c(c2c(C=NCc2ccncc2)c1O)CCCC3	none
O=C(CSc1nc(-c2ccccc2)nn1C(=O)c1ccccc1)Nc1cccc([N+](=O)[O-])c1	thrombin 1536 57
CCCCc1c(O)cc(C)[nH]c1=O	none
COC(=O)c1cc(N2C(=O)C3C(C2=O)C2(C)C=CC3(C)O2)ccc1Cl (stereo unspecified)	thrombin 1536 104, hK5 inh 44
O=C(Nc1cc([N+](=O)[O-])ccc1N1CCOCC1)c1ccco1	FXIa inh 1536 43
O=C1c2oc3ccccc3c(=O)c2C(c2cccc(O)c2)N1CCCN1CCOCC1 (stereo unspecified)	none
O=C(CCN1C(=O)c2ccccc2C1=O)N(CCO)Cc1ccccc1	Furin inhibitor 27
Cc1ccc(S(=O)(=O)CCC(=O)OCc2ccc(Cl)cc2)cc1	hK5 inh 53
CCn1c(-c2c(Cl)c(C)nn2C)n[nH]c1=S	hK5 inh 55
Cc1ccccc1OCCC(=O)Nc1ccc(Cl)cc1F	none
O=C(NCCc1ccc(F)cc1)c1cc(=O)c2ccccc2o1	none
COc1ccc([N+](=O)[O-])cc1NCc1ccco1	FXIa inh 1536 81
COc1cc2c(cc1OC)CN(S(C)(=O)=O)CC2	none
c1ccc2c(c1)C(=Nn1cnnc1)c1ccccc1-2	Furin inhibitor 26
CCOC(=O)c1cc(-c2ccc(C)cc2)n(CCC(=O)NCCN(C)C)c1C	none
O=C(c1ccc([N+](=O)[O-])cc1)n1nc(-c2ccccc2)nc1NCc1ccc(F)cc1	thrombin 1536 52
COc1cccc2cc(C(=O)N3CCC(C)CC3)c(=O)oc12	none
Cc1nnc(SCCn2c(N3CCN(C)CC3)nc3c2c(=O)[nH]c(=O)n3C)s1	none
Cc1ccc(C(=O)N/N=C\c2c(C)nn(-c3ccccc3)c2Cl)cn1	hK5 inh 41
CCN(CC)CCNC(=O)c1cccc(NC(=O)C(=O)c2cc(Br)ccc2NC(C)=O)c1	none (no result: thrombin 1536)
COc1cc(C(=O)NC(=S)N(C)Cc2ccccc2)cc(OC)c1OC	FXIa inh 1536 101
O=C(c1cc(-c2ccccc2)nc2ccccc12)N1CCc2ccccc2C1	none
Cc1nnc(NC(=O)c2c(F)c(F)c(F)c(F)c2F)s1	FXIIa inh 1536 50
Oc1ccc(C2Nc3cccc4cccc(c34)N2)c(O)c1	thrombin 1536 67, hK5 inh 57
Cc1noc(C)c1C(=O)Nc1sc(C)c(-c2ccccc2)c1C#N	none
CCCCCCOc1ccc(/C(N)=N/O)cc1	none
CN1CCN(CC(=O)Nc2ccc([N+](=O)[O-])cc2Br)CC1	none
O=C(CN(Cc1cccs1)C(=O)CNS(=O)(=O)c1ccccc1)NCc1ccco1	hK5 inh 89
Cc1cc(C)nc(-n2nc(C)cc2Nc2ccccc2)n1	thrombin 1536 104, hK5 inh 54
Cc1cc(Cl)c(S(=O)(=O)N2CCCCCC2)cc1OCC(N)=O	hK5 inh 41
C=C(C)c1cccc(C(C)(C)NC(=O)NCc2ccc(OC)cc2)c1	none
O=C1/C(=C/c2ccncc2)SC(=S)N1Nc1ccccc1	none
COC(C/C=C/[C@@H](O)COCc1ccccc1)OC	hK5 inh 46
CC(C)CCC(CC(C)O)c1n[nH]c(=S)n1-c1ccccc1 (stereo unspecified)	none
C/C(CCc1ccccc1)=N\NC(=O)CC(=O)NCCc1ccccc1	none
CC(C)(C)C(=O)N1N=C(c2ccc(NS(C)(=O)=O)cc2)CC1c1cccs1 (stereo unspecified)	none
COC(=O)c1[nH]c2cc(C)ccc2c1NC(=O)CN1CCc2cc(OC)c(OC)cc2C1	hK5 inh 97
Cc1ccc(CN2CCSc3sccc3C2=O)cc1	none (no result: hK5 inh)
COc1ccc(CNC(=O)CCNS(=O)(=O)c2ccc(Cl)cc2)cc1	none
Cc1ccc(-c2nn(C)c(=O)c3ccccc23)cc1CNC(=O)NC1CCCCC1	none
Cc1c(Cl)cccc1Nc1nc(N)nc(CN2CCc3ccccc3C2)n1	FXIIa inh 1536 43
CCN1C(=O)/C(=C\c2ccco2)C(C(=O)OC)=C1C	FXIIa inh 1536 43
CC1=C(C(=O)OCCOc2ccccc2)C(c2ccsc2)NC(=O)N1C (stereo unspecified)	FXIa inh 1536 54
CCN1/C(=C/c2ccc3cccc(C)c3[n+]2CC)Sc2ccccc21	hK5 inh 51
CN1CCN(C(CNS(=O)(=O)c2ccc(Cl)cc2)c2cccnc2)CC1 (stereo unspecified)	hK5 inh 42
CN(C)S(=O)(=O)c1ccc(NC=O)cc1	none (no result: thrombin 1536)
CCOC(=O)CNC(=O)CSc1nnc(-c2ccc(OC)cc2)n1CC	none
CCOC(=O)c1ccc2c(c1)nc(C1CCN(S(=O)(=O)c3cccs3)CC1)n2CC	FXIIa inh 1536 52
CC(C)Oc1ccc(CNC(=S)N/N=C/c2ccc([N+](=O)[O-])cc2)cc1	FXIIa inh 1536 53
O=C(O)c1ccc(F)c(S(=O)(=O)Nc2ccccc2Cl)c1	hK5 inh 86
CCOC(=O)/C(C#N)=C/N=c1ccc(C)cn1C	FXIIa inh 1536 104, hK5 inh 43
COc1cc(S(=O)(=O)N2CCN=C2c2ccccc2)ccc1F	none
CCOC(=O)NC(=O)c1cn(Nc2ccccc2C(F)(F)F)c(=O)[nH]c1=O	none
Cc1ccc(/C=C/S(=O)(=O)Nc2ccc(C)cc2)cc1	none
NC(=O)NC(=O)COC(=O)c1ccc2c(c1)C(=O)N(Cc1ccccc1)C2=O	none
COc1ccc(CNC(=O)NC(C)(C)c2cccc(C(C)(C)NC(=O)NCc3ccc(OC)cc3)c2)cc1	hK5 inh 44
CCCC(=O)Nc1cccc(Oc2nc(C)cc(C)c2C#N)c1	Furin inhibitor 37
CNC(=O)c1ccc(N(Cc2ccccc2)S(C)(=O)=O)cc1	FXIIa inh 1536 58, hK5 inh 72
O=c1[nH]cnc2c1N=C(c1cccc([N+](=O)[O-])c1)CC(c1ccccc1)N2 (stereo unspecified)	none
COCc1nc2ccccc2n1Cc1c(F)cccc1Cl	none
Cc1ccc(NC(=O)CN(C)CC(=O)Nc2ccc(N3CCOCC3)cc2)c([N+](=O)[O-])c1	none
O=S1(=O)CC2N=C(N(Cc3c(F)cccc3Cl)c3ccccc3F)SC2C1 (stereo unspecified)	none
O=C(CCl)Nc1ccccc1C(=O)Nc1ccc2c(c1)OCO2	hK5 inh 42
